ChEMBL document CHEMBL1122320, “1H-2-benzopyran-1-one derivatives, microbial products with pharmacological activity. Relationship between structure and activity in 6-[[1(S)-(3(S),4- dihydro-8-hydroxy-1-oxo-1H-2-benzopyran-3-yl)-3-methylbutyl]-amino]-4(S), 5(S)-dihydroxy-6-oxo-3(S)-ammoniohexanoate” (J Med Chem, 1983)

Key:
Rattus norvegicus [1] = test: Gastroprotective activity on stress-induced ulcers in male Wistar rats at 25 mg/kg upon intraperitoneal administration; format: functional
How it was run: (§1)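 Rats (160-180 g) fasted 24 h, given test compound ip in physiological saline; saline-only controls. After 1 h, restrained in net cage and immersed to xiphisternum in 21 °C water bath for 6 h, then killed and stomachs opened along greater curvature. Hemorrhagic ulceration scored 0-3; % protection = 100 − (treated total rating/saline rating)×100. Five rats per dose.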

Rattus norvegicus [2] = test: Gastroprotective activity on stress-induced ulcers in male Wistar rats at 50 mg/kg upon intraperitoneal administration; format: functional; how it was run: as §1
Rattus norvegicus [3] = test: Gastroprotective activity on stress-induced ulcers in male Wistar rats at 12.5 mg/kg upon intraperitoneal administration; format: functional; how it was run: as §1
Rattus norvegicus [4] = test: Gastroprotective activity on stress-induced ulcers in male Wistar rats at 6.25 mg/kg upon intraperitoneal administration; format: functional; how it was run: as §1
[5] = Lethal dose in mice upon intraperitoneal administration;Value ranges from(5-9.8); format: toxicity, organism-based; details: mouse, in vivo, ip
Rattus norvegicus [6] = test: Gastroprotective activity on stress-induced ulcers in male Wistar rats at 6.25 mg/kg upon intraperitoneal administration;the minimum effective dose = 125 ug/kg (protection 66%); format: functional
How it was run: (§2)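 Male Wistar rats (160-180 g), food-deprived 24 h, given compound ip in physiological saline; saline-only controls. After 1 h, restrained in net cage and immersed to xiphisternum in 21 °C water for 6 h. Stomachs removed and opened along greater curvature, hemorrhagic ulceration scored 0-3. % protection = 100 − (treated total rating / saline rating)×100. Five rats per dose.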

Rattus norvegicus [7] = test: Gastroprotective activity on stress-induced ulcers in male Wistar rats at the specified ip dose of 12.5 mg/kg; format: functional; details: route intraperitoneal; how it was run: as §2
[8] = Lethal dose in mice upon intraperitoneal administration;Value ranges from(131.6-243.4); format: toxicity, organism-based; details: mouse, in vivo, ip

CC(C)CC(N)C1Cc2cccc(O)c2C(=O)O1.Cl (centres undefined)
Protection (Rattus norvegicus [1]): 33% | Protection (Rattus norvegicus [2]): 33% | Protection (Rattus norvegicus [3]): 16%

CC(=O)NC1CC(=O)OC1C(OC(C)=O)C(=O)NC(CC(C)C)C1Cc2cccc(O)c2C(=O)O1 (centres undefined)
Protection (Rattus norvegicus [1]): 16% | Protection (Rattus norvegicus [2]): 16% | Protection (Rattus norvegicus [3]): 0%

CC(=O)NC1CC(=O)OC1C(OC(C)=O)C(=O)NC(CC(C)C)C1Cc2cccc(OC(C)=O)c2C(=O)O1 (centres undefined)
Protection (Rattus norvegicus [1]): 0% | Protection (Rattus norvegicus [2]): 16% | Protection (Rattus norvegicus [3]): 0%

CC(C)CC(NC(=O)C(O)C(O)C(N)CC(=O)O)C(O)Cc1cccc(O)c1C(=O)[O-].[Na+] (centres undefined)
Protection (Rattus norvegicus [1]): 50% | Protection (Rattus norvegicus [2]): 50% | Protection (Rattus norvegicus [3]): 16%

CC(C)CC(NC(=O)C(O)C1OC(=O)CC1N)C1Cc2cccc(O)c2C(=O)O1 (centres undefined)
Protection (Rattus norvegicus [1]): 76% | Protection (Rattus norvegicus [4]): 17% | Protection (Rattus norvegicus [2]): 83% | Protection (Rattus norvegicus [3]): 76%

COc1cccc2c1C(=O)OC(C(CC(C)C)NC(=O)C(O)C(O)C(N)CC(=O)O)C2 (centres undefined)
Protection (Rattus norvegicus [1]): 83% | Protection (Rattus norvegicus [4]): 50% | Protection (Rattus norvegicus [2]): 83% | Protection (Rattus norvegicus [3]): 66%

CC(=O)NC1CC(=O)OC1C(O)C(=O)NC(CC(C)C)C1Cc2cccc(O)c2C(=O)O1 (centres undefined)
Protection (Rattus norvegicus [1]): 33% | Protection (Rattus norvegicus [2]): 66% | Protection (Rattus norvegicus [3]): 16%

NC(CC(=O)O)C(O)C(O)C(=O)[O-].[Na+] (centres undefined)
Protection (Rattus norvegicus [1]): 23% | Protection (Rattus norvegicus [2]): 43% | Protection (Rattus norvegicus [3]): 0%

CC(C)CC(NC(=O)C(O)C(O)C(N)CC(N)=O)C1Cc2cccc(O)c2C(=O)O1.Cl (centres undefined)
Protection (Rattus norvegicus [1]): 100% | LD50 [5]: 7 mg/kg | Protection (Rattus norvegicus [6]): 100% | Protection (Rattus norvegicus [7]): 100% | Protection (Rattus norvegicus [2]): 100%

CC(C)CC(NC(=O)C(O)C1C=CC(=O)O1)C1Cc2cccc(O)c2C(=O)O1 (centres undefined)
Protection (Rattus norvegicus [1]): 16% | Protection (Rattus norvegicus [2]): 33% | Protection (Rattus norvegicus [3]): 0%

CC(C)C[C@H](NC(=O)[C@@H](O)[C@@H](O)[C@@H](N)CC(=O)O)[C@@H]1Cc2cccc(O)c2C(=O)O1
Protection (Rattus norvegicus [1]): 100% | Protection (Rattus norvegicus [4]): 56% | LD50 [8]: 179 mg/kg | Protection (Rattus norvegicus [2]): 100% | Protection (Rattus norvegicus [3]): 76%
